Data reported in article PMC6488424 (European journal of medicinal chemistry, 2019).

Tests used:
[1] = target: CXCR4 (Homo sapiens, UniProt P61073); type: binding; details: fold loss of affinity vs RB-108
[2] = tested on: SKBR3; experiment: Cytotoxicity, cell viability; type: cell-based, human; details: concentrations as high as 100 μM, 24 h treatment
Summary of the method: (§1)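 Cells were seeded at 3000 cells/well and held 24 h at 37 °C in a CO2 incubator. They were then exposed to the test compound for 24 h at 37 °C. MTT-type tetrazolium reagent (CellTiter 96AQ) was added for a further 2 h, and absorbance was read at 490 nm.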

[3] = Carrageenan-induced paw inflammation suppression test; type: in vivo; details: mouse paw after treatment with IIIm
[4] = tested on: MDA-MB-231; experiment: Cytotoxicity, cell viability; type: cell-based, human; details: concentrations as high as 100 μM, 24 h treatment
Summary of the method: as §1

[5] = tested on: MCF-10A; experiment: Cytotoxicity, cell viability; type: cell-based, human; details: concentrations as high as 100 μM, 24 h treatment
Summary of the method: as §1

[6] = tested on: CXCR4-positive MDA-MB-231 human breast cancer cells; experiment: Matrigel invasion assay induced by CXCR4/CXCL12-mediated interaction; type: cell-based; details: MDA-MB-231, 22 h, read-out: Inhibition of cell invasion
Summary of the method: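 MDA-MB-231 cells were pre-mixed with test compound (100 nM) and seeded in the upper well of a Matrigel-coated chamber in serum-free medium. The lower well held CXCL12α (200 ng/mL) as chemoattractant. After 22 h in a humidified incubator, non-invading cells were swabbed off, and invading cells on the filter underside were methanol-fixed and H&E-stained. Percent invasion came from counts of stained cells.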

Sequence of CXCR4 (P61073 whole entry): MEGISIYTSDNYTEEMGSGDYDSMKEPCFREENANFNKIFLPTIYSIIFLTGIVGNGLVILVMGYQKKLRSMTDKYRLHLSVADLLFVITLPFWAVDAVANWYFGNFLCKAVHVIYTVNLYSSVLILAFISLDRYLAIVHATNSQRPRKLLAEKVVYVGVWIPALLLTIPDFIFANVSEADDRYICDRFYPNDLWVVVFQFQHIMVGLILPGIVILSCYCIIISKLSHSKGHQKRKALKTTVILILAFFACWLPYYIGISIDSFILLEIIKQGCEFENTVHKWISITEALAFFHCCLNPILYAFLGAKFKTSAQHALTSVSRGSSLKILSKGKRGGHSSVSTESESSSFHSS

SMILES: Cc1ccc(S(=O)(=O)NCc2ccc(CNC(=O)c3ccc(F)nc3)cc2)cc1 [Ib, 6-Fluoro-N-(4-(((4-methylphenyl)sulfonamido)methyl)benzyl)nicotinamide]
- EC reduced compared with RB-108 [1]: more than 1000 fold

SMILES: O=C(NCc1ccc(CNS(=O)(=O)c2ccc3c(c2)CCO3)cc1)c1ccc(F)cc1 [IIIm, 4-Fluoro-N-(4-(((2,3-dihydrobenzofuran)-5-sulfonamido)methyl)benzyl)benzamide]
- Inhibition of proliferation (cytotoxicity) [2]: did not inhibit the proliferation
- Number of inflammatory cells accumulated in the paw tissue (histological analysis, H&E) [3]: markedly decreased
- Inhibition of proliferation (cytotoxicity) [4]: did not inhibit the proliferation
- Inhibition of proliferation (cytotoxicity) [5]: did not inhibit the proliferation

SMILES: c1cc(CN2CCCNCCNCCCNCC2)ccc1CN1CCCNCCNCCCNCC1 [AMD3100]
- inhibition at 0.1 µM [6]: 55%

SMILES: Cc1ccc(S(=O)(=O)NCc2ccc(CNC(=O)c3ccc(F)cn3)cc2)cc1 [Ia, 5-Fluoro-N-(4-(((4-methylphenyl)sulfonamido)methyl)benzyl)picolinamide]
- EC reduced compared with RB-108 [1]: more than 1000 fold
